STAT1 inh – inhibitors of IFN-gamma induced STAT1 signaling; NIH 3T3 STAT1-luciferase reporter, luminescence; inhibition, % at 5.5 µM; 0.35% of 200,000 active; AID 920;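 active means inhibition above a set limit, the mean inhibition across all tested compounds plus 3 SD, cut at about 34% in these data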
STAT3 inh – reduces IL-6 driven STAT3 reporter signal. U3A cells, IL-6 STAT3-luciferase reporter, luminescence; host cell line lacks STAT1. inhibition, % at 5.5 µM. 0.89% of 190,000 active. AID 862;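 active means inhibition above the mean inhibition across all screened compounds plus 3 SD, cut at about 44% in these data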
STAT1 act – STAT1 signaling activation. NIH 3T3 STAT1-luciferase reporter, IFN-gamma, luminescence; 100% = IFN-gamma alone, no compound. activation (% of control), % at 5.5 µM. 2.6% of 200,000 active. AID 932;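 active means activation above the screen-wide mean activation plus 3 SD, cut at about 130% in these data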
STAT3 activator – activators of IL-6 induced STAT3 signaling; U3A cells, IL-6 STAT3-luciferase reporter, luminescence; 100% = signal with IL-6 EC80 alone; 0.91% of 190,000 active; activation (% of control), % at 5.6 µM; AID 871;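 active means activation above the screen-wide mean of compound activation plus 3 SD, cut at about 130% in these data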
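Detection: reporter luminescence signal / Assay system: STAT1-lacking human U3A cells, STAT3 luciferase reporter / Incubation: compound pre-incubation 1 h before IL-6, then 6 h stimulation at 37 °C / Control set: IL-6-only high control / Read-out: % activation relative to IL-6 control / Probe or stimulus: Interleukin-6, 33 ng/mL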
STAT1 activ conf – confirmation of STAT1 signaling activators; shares compounds with STAT1 act; AID 1262; 97% of 1,200 active; activation (% of control), % at 5.7 µM; NIH 3T3 STAT1-luciferase reporter, IFN-gamma potentiation, luminescence; 100% = IFN-gamma EC80 alone, no compound;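 active means activation above a set limit carried over from the earlier primary STAT1 screen, cut at about 140% in these data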
NFkB act – NF-kappaB activation in STAT1 activator counter-screen | 43% of 1,200 active | activation (% of control), % at 5.7 µM | shares compounds with STAT1 act | HEK293T NF-kB luciferase reporter, TNF-alpha stimulated, luminescence; 100% = TNF-alpha with vehicle only;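 active means activation above the mean of solvent-only control wells plus 3 SD, set per campaign, cut at about 130% in these data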;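 further: TNF-alpha given at a submaximal dose yielding about 80% of full reporter signal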
STAT3 act 2 – activates human STAT3, counter-screen to STAT1 activators; U3A cells STAT3-luciferase reporter, IL-6, luminescence; cells lack STAT1; 100 = IL-6 alone, no compound effect; shares compounds with STAT1 act; 46% of 1,200 active; activation (% of control), % at 5.7 µM;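 active means activation above the solvent-only control well mean plus 3 SD, set per plate batch, cut at about 110% in these data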;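 further: higher means more STAT3 reporter activation so hits are non-selective activators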
A number is an active result; n = inactive; x = no result shown. A selection: hits, their analogues and other compounds. The true share with any hit is near 4.3%.

SMILES	STAT1 inh	STAT3 inh	STAT1 act	STAT3 activator	STAT1 activ conf	NFkB act	STAT3 act 2
COc1ccccc1-c1cc(C(F)(F)F)nc(S(=O)(=O)CCCC(=O)NC(C)C)n1	n	n	n	n	x	x	x
Cc1nc2ccc(-c3nc4ccccc4o3)cc2[nH]1	n	n	195	n	232	n	n
Cc1ccc(-c2noc(-c3cccs3)n2)cc1	n	n	154	n	220	n	111
CCOc1ccc(OCc2ccc(C(=O)N/N=C(\C)c3ccccn3)cc2)cc1	n	n	169	n	146	188	n
CCN1C/C(=C/c2ccc(OC)c(O)c2)C(=O)/C(=C/c2ccc(OC)c(O)c2)C1	n	n	335	n	n	138	n
Cc1ccc(NC(=O)/C(Cl)=C/c2ccccc2)cc1C	n	n	177	n	230	n	n
N/C(=N\OC(=O)COc1ccc(Br)cc1Cl)c1ccncc1	n	n	178	n	193	144	118
N/C(=N\OC(=O)c1ccc(Cl)cc1Cl)c1ccc(Cl)cc1	n	n	n	n	x	x	x
CC(C)CSc1nnc2c(n1)[nH]c1ccccc12	n	n	153	n	249	n	n
COC(=O)c1ccc(NC(=O)c2ccccc2-c2ccccc2C(=O)O)cc1	n	n	n	n	x	x	x
Cc1noc(C)c1S(=O)(=O)Nc1ccc(C(=O)N2CCC(C)CC2)cc1	n	n	n	n	x	x	x
CCn1c(O)c(/C=C2\C=Nc3ccccc32)sc1=O	n	n	178	n	175	140	126
COc1ccc(C(=O)Nc2ccc3cn[nH]c3c2)c(OC)c1	n	n	164	n	185	134	116
Cc1nc(-c2ccc(NC(=O)c3ccccc3Br)cc2)cs1	n	n	151	n	174	n	n
Cc1nc(-c2ccc(NC(=O)c3ccccc3C)cc2)cs1	n	n	159	n	178	n	n
CCN(C(=O)COC(=O)c1c2c(nc3ccccc13)/C(=C/c1ccccc1)CC(C)C2)C1CCS(=O)(=O)C1 (stereo unspecified)	n	n	n	n	x	x	x
CC(C)(O)C#Cc1ccc(C(=O)NC2CCCCC2)s1	n	n	n	n	x	x	x
Clc1ccc2nc3c4ccccc4cnn3c2c1	n	n	166	n	238	n	162
CCCCS(=O)(=O)Nc1ccc(C)cn1	n	n	n	n	x	x	x
O=C(CCS(=O)(=O)c1cccs1)Nc1ccc(C(=O)NCc2cccs2)cc1	n	n	n	n	x	x	x
CC(=O)Nc1cccc(-c2csc(Nc3cc(C)ccn3)n2)c1	n	n	152	n	174	n	115
Clc1ccc(Nc2nc(C3CC3)cs2)cc1	n	n	154	n	188	142	n
Fc1ccccc1N1CCN(c2cnc3ccccc3n2)CC1	n	n	168	n	245	n	n
O=C(COc1ccccc1)Nc1cccc(-c2nc3cc4ccccc4cc3[nH]2)c1	n	n	175	n	277	146	121
Cc1ccc(NC(=O)c2noc3c2CCCCC3)cc1	n	n	156	n	243	136	n
SMILES	STAT1 inh	STAT3 inh	STAT1 act	STAT3 activator	STAT1 activ conf	NFkB act	STAT3 act 2
Cc1nn(C(=O)c2cccs2)c(N)c1-c1ccccc1	n	n	162	n	183	137	n
CCCC(=O)Nc1nc(-c2ccc(OC)cc2)cs1	n	n	n	n	x	x	x
Oc1c(C2=NCCNC(C(F)(F)F)=C2)ccc2ccccc12	n	n	199	n	222	147	114
NC(=O)c1ccsc1NC(=O)c1cccs1	n	n	n	n	x	x	x
COC(=O)c1cccc(Oc2cccc(Cl)n2)c1	n	n	n	n	x	x	x
Cc1ccc2nc(-c3ccc(NS(=O)(=O)c4ccc(F)c(F)c4)cc3)sc2c1	n	n	172	n	217	137	n
CC(NC(=O)CCc1ccccc1)c1cc2c(cc1Cl)OCCO2 (stereo unspecified)	n	n	n	n	x	x	x
O=C(Nc1ccccc1)Nc1ccc2ocnc2c1	n	n	n	n	x	x	x
COC(=O)CSc1nc2cc3c(cc2cc1C#N)OCO3	n	n	155	n	265	147	117
CCNc1sc(C(=O)c2cccs2)c(N)c1-c1nc2ccccc2s1	n	n	n	n	x	x	x
Cc1nn(-c2nnc(NC3CCCCC3)nn2)c(C)c1Br	n	n	164	n	185	n	122
CCOc1cccc(-c2nc3cc(C)ccc3o2)c1	n	n	152	n	159	n	128
COc1ccc(N(C(=O)c2ccco2)C(C(=O)NC2CCCCC2)c2cccs2)cc1OC (stereo unspecified)	n	n	n	n	x	x	x
Cc1ccc(Nc2nc(C3CC3)cs2)cc1	n	n	151	n	228	n	n
O=C(NC1=NCCS1)c1ccc(-c2ccc(Cl)cc2)o1	n	n	156	n	187	n	n
O=C(O)Cc1ccc2sc(-c3ccccc3)nc2c1	n	n	n	n	x	x	x
O=C(Nc1sc2c(c1C(=O)O)CCC2)c1ccco1	n	n	n	n	x	x	x
Cc1ccc(/C(N)=N/OC(=O)c2ccc(C)cc2Cl)cc1	n	n	164	n	207	n	n
C/C(N)=C(/C#N)C(=O)COC(=O)c1cc(C)n(-c2ccc(F)cc2)c1C	n	n	154	n	173	n	153
O=C(NN1C(=O)C2C(c3ccccc3)C=CC(c3ccccc3)C2C1=O)c1cccc(Br)c1 (stereo unspecified)	n	n	n	n	x	x	x
Fc1ccc2nc(Nc3nc4cc5c(cc4s3)OCCO5)sc2c1	n	n	166	n	194	n	n
COc1ccc(C(=O)Cn2nnc(-c3ccccc3F)n2)cc1	n	n	n	n	x	x	x
CC(=O)c1ccc(NC(=O)c2ccc(NC(=O)CCS(=O)(=O)c3cccs3)cc2)cc1	n	n	157	n	169	n	113
Cc1ccc(-c2cc(N)n(-c3ccc(F)cc3)n2)cc1	n	n	155	n	142	n	n
CCCNC(=O)c1ccccc1NC(=O)CN(c1ccccc1)S(=O)(=O)N(C)C	n	n	n	n	x	x	x
COc1ccc2[nH]c3c(=O)n4c(nc3c2c1)SCC4	n	n	n	n	x	x	x
COc1ccc(OC)c(NC(=O)CSc2nnc(C3CCCCC3)n2-c2ccccc2)c1	n	n	n	n	x	x	x
O=C(NCc1ccccn1)c1cc(-c2ccc(-c3ccccc3)cc2)nc2ccccc12	n	n	156	n	199	n	148
CCSc1nnc(NC(=O)CSc2nnc(CNC(=O)c3ccc(OC)c(OC)c3)o2)s1	n	n	n	n	x	x	x

Screening results as filed in PubChem BioAssay.
